Reference: ChEMBL document CHEMBL1154956, “Stereospecific synthesis of oximes and oxime ethers of 3-azabicycles: A SAR study towards antimicrobial agents” (2010)
Values after ≈ are worked out from the molar mass of the structure shown.

Legend:
Assay type in all cases: functional
Bacillus subtilis = assay: Antibacterial activity against Bacillus subtilis by NCCLS broth microdilution method
Staphylococcus aureus = assay: Antibacterial activity against Staphylococcus aureus by NCCLS broth microdilution method
Klebsiella pneumoniae = assay: Antibacterial activity against Klebsiella pneumoniae by NCCLS broth microdilution method
Pseudomonas aeruginosa = assay: Antibacterial activity against Pseudomonas aeruginosa by NCCLS broth microdilution method
Candida albicans = assay: Antifungal activity against Candida albicans by NCCLS broth microdilution method
Method in brief: (§1)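 MIC90 was taken as the lowest concentration that inhibited 90% of pathogen growth after incubation, reported in μg/mL. Broth dilution followed the NCCLS reference standards: M27-A for yeasts and the proposed standard for conidium-forming filamentous fungi. Fluconazole was the reference drug.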

Candida parapsilosis = assay: Antifungal activity against Candida parapsilosis by NCCLS broth microdilution method; method in brief: as §1
Aspergillus niger = assay: Antifungal activity against Aspergillus niger by NCCLS broth microdilution method; method in brief: as §1
Cryptococcus neoformans = assay: Antifungal activity against Cryptococcus neoformans by NCCLS broth microdilution method; method in brief: as §1
[1] = Bacillus subtilis, read-out: MIC90
[2] = Staphylococcus aureus, read-out: MIC90
[3] = Klebsiella pneumoniae, read-out: MIC90
[4] = Pseudomonas aeruginosa, read-out: MIC90
[5] = Candida albicans, read-out: MIC90
[6] = Lodderomyces parapsilosis, read-out: MIC90
[7] = Aspergillus niger, read-out: MIC90
[8] = Cryptococcus neoformans, read-out: MIC90

Row | Compound | MIC90 (Bacillus subtilis; [1]) [µg/mL] | MIC90 (Staphylococcus aureus; [2]) [µg/mL] | MIC90 (Klebsiella pneumoniae; [3]) [µg/mL] | MIC90 (Pseudomonas aeruginosa; [4]) [µg/mL] | MIC90 (Candida albicans; [5]) [µg/mL] | MIC90 (Candida parapsilosis; [6]) [µg/mL] | MIC90 (Aspergillus niger; [7]) [µg/mL] | MIC90 (Cryptococcus neoformans; [8]) [µg/mL] | MIC90 (Bacillus subtilis) [µg/mL] | MIC90 (Staphylococcus aureus) [µg/mL] | MIC90 (Klebsiella pneumoniae) [µg/mL] | MIC90 (Pseudomonas aeruginosa) [µg/mL] | MIC90 (Candida albicans) [µg/mL] | MIC90 (Candida parapsilosis) [µg/mL] | MIC90 (Aspergillus niger) [µg/mL] | MIC90 (Cryptococcus neoformans) [µg/mL]
1 | CC12CCCC(/C1=N\O)C(c1ccccc1Br)NC2c1ccccc1Br (configuration not stated) | 128 (≈ 268 µM) | 64 (≈ 134 µM) | 128 (≈ 268 µM) | > 128 | 64 (≈ 134 µM) | 64 (≈ 134 µM) | 128 (≈ 268 µM) | > 128 | – | – | – | – | – | – | – | –
2 | GENTAMICIN | – | – | – | – | – | – | – | – | 16 | 4 | 2 | 16 | – | – | – | –
3 | CC1CC2C(=NO)C(C1)C(c1ccccc1F)NC2c1ccccc1F (stereo in doubt; 49a) | 16 (≈ 44.9 µM) | – | – | – | – | – | – | – | – | 8 (≈ 22.4 µM) | 16 (≈ 44.9 µM) | 32 (≈ 89.8 µM) | 64 (≈ 180 µM) | 128 (≈ 359 µM) | 64 (≈ 180 µM) | 64 (≈ 180 µM)
4 | CO/N=C1\C2CCCC1(C)C(c1ccccc1Cl)NC2c1ccccc1Cl (configuration not stated) | 32 (≈ 79.3 µM) | 4 (≈ 9.92 µM) | 8 (≈ 19.8 µM) | 8 (≈ 19.8 µM) | 32 (≈ 79.3 µM) | 4 (≈ 9.92 µM) | 16 (≈ 39.7 µM) | 4 (≈ 9.92 µM) | – | – | – | – | – | – | – | –
5 | CC12CCCC(/C1=N\O)C(c1cccc(F)c1)NC2c1cccc(F)c1 (configuration not stated) | 128 (≈ 359 µM) | 64 (≈ 180 µM) | 32 (≈ 89.8 µM) | 128 (≈ 359 µM) | 32 (≈ 89.8 µM) | 64 (≈ 180 µM) | 128 (≈ 359 µM) | > 128 | – | – | – | – | – | – | – | –
6 | CC1CC2C(=NO)C(C1)C(c1ccc(Cl)cc1)NC2c1ccc(Cl)cc1 (configuration not stated) | 32 (≈ 82.2 µM) | 32 (≈ 82.2 µM) | 16 (≈ 41.1 µM) | 32 (≈ 82.2 µM) | 64 (≈ 164 µM) | 64 (≈ 164 µM) | 32 (≈ 82.2 µM) | 64 (≈ 164 µM) | – | – | – | – | – | – | – | –
7 | COc1ccc(C2NC(c3ccc(OC)cc3)C3(C)CCCC2/C3=N\O)cc1 (configuration not stated) | 128 (≈ 336 µM) | 32 (≈ 84.1 µM) | 64 (≈ 168 µM) | > 128 | 128 (≈ 336 µM) | > 128 | 128 (≈ 336 µM) | > 128 | – | – | – | – | – | – | – | –
8 | CON=C1C2CC(C)CC1C(c1ccccc1Cl)NC2c1ccccc1Cl (stereo in doubt; 58a) | – | 4 (≈ 9.92 µM) | – | – | 8 (≈ 19.8 µM) | – | – | – | 8 (≈ 19.8 µM) | – | 4 (≈ 9.92 µM) | 4 (≈ 9.92 µM) | – | 16 (≈ 39.7 µM) | 32 (≈ 79.3 µM) | 16 (≈ 39.7 µM)
9 | CC12CCCC(/C1=N\O)C(c1ccc(Br)cc1)NC2c1ccc(Br)cc1 (configuration not stated) | > 128 | 64 (≈ 134 µM) | > 128 | > 128 | > 128 | > 128 | 128 (≈ 268 µM) | 128 (≈ 268 µM) | – | – | – | – | – | – | – | –
10 | Cc1ccc(C2NC(c3ccc(C)cc3)C3(C)CCCC2/C3=N\O)cc1 (configuration not stated) | 128 (≈ 367 µM) | 128 (≈ 367 µM) | > 128 | > 128 | 128 (≈ 367 µM) | > 128 | 64 (≈ 184 µM) | 128 (≈ 367 µM) | – | – | – | – | – | – | – | –
11 | CC1CC2C(=NO)C(C1)C(c1cccc(F)c1)NC2c1cccc(F)c1 (stereo in doubt; 50a) | 128 (≈ 359 µM) | 32 (≈ 89.8 µM) | 32 (≈ 89.8 µM) | 64 (≈ 180 µM) | 128 (≈ 359 µM) | 64 (≈ 180 µM) | 64 (≈ 180 µM) | > 128 | – | – | – | – | – | – | – | –
12 | CO/N=C1\C2CCCC1(C)C(c1ccccc1F)NC2c1ccccc1F (configuration not stated) | 16 (≈ 43.2 µM) | 4 (≈ 10.8 µM) | 4 (≈ 10.8 µM) | 8 (≈ 21.6 µM) | 4 (≈ 10.8 µM) | 8 (≈ 21.6 µM) | 16 (≈ 43.2 µM) | 8 (≈ 21.6 µM) | – | – | – | – | – | – | – | –
13 | CO/N=C1\C2CCCC1(C)C(c1ccccc1C)NC2c1ccccc1C (configuration not stated) | 32 (≈ 88.3 µM) | 32 (≈ 88.3 µM) | 128 (≈ 353 µM) | 128 (≈ 353 µM) | 64 (≈ 177 µM) | 128 (≈ 353 µM) | 64 (≈ 177 µM) | 128 (≈ 353 µM) | – | – | – | – | – | – | – | –
14 | CC1CC2C(=NO)C(C1)C(c1ccc(F)cc1)NC2c1ccc(F)cc1 (configuration not stated) | 64 (≈ 180 µM) | 8 (≈ 22.4 µM) | 32 (≈ 89.8 µM) | 64 (≈ 180 µM) | 32 (≈ 89.8 µM) | 64 (≈ 180 µM) | 64 (≈ 180 µM) | 32 (≈ 89.8 µM) | – | – | – | – | – | – | – | –
15 | CO/N=C1\C2CCCC1(C)C(c1ccccc1)NC2c1ccccc1 (configuration not stated) | > 128 | 64 (≈ 191 µM) | 128 (≈ 383 µM) | > 128 | 128 (≈ 383 µM) | > 128 | > 128 | > 128 | – | – | – | – | – | – | – | –
16 | CO/N=C1\C2CCCC1(C)C(c1ccc(OC)cc1)NC2c1ccc(OC)cc1 (configuration not stated) | 64 (≈ 162 µM) | 16 (≈ 40.6 µM) | 64 (≈ 162 µM) | 128 (≈ 324 µM) | 64 (≈ 162 µM) | 128 (≈ 324 µM) | 128 (≈ 324 µM) | > 128 | – | – | – | – | – | – | – | –
17 | CC12CCCC(/C1=N\O)C(c1ccccc1Cl)NC2c1ccccc1Cl (configuration not stated) | 64 (≈ 164 µM) | 8 (≈ 20.5 µM) | 16 (≈ 41.1 µM) | 32 (≈ 82.2 µM) | 64 (≈ 164 µM) | 8 (≈ 20.5 µM) | 16 (≈ 41.1 µM) | 8 (≈ 20.5 µM) | – | – | – | – | – | – | – | –
